TAAR1 antagonist = antagonists of human TAAR1; Q96RJ0; CHO RD-HGA16 TAAR1, Fluo-8 calcium fluorescence, antagonist; inhibition, % at 3 µM; 360,000 compounds, 1.5% hits; AID 624466;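 active = inhibition above a per-plate cutoff, the mean inhibition of test compounds on that plate plus 3 SD, cut at about 49% in these data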;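 note: 0% = DMSO plus EC80 beta-PEA response and 100% = DMSO alone without agonist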
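Test system – hTAAR1-expressing CHO RD-HGA16 cells, Gα16-coupled · Reagent – β-PEA at EC80 concentration, post-compound challenge · Compound dosing – 3 µM, single point · Timing – 140 s kinetic read after compound, 140 s after agonist · Detection – Fluo-8 intracellular calcium dye fluorescence, real-time kinetic reads · Control set – DMSO and EC80 PEA controls · Repeats – n of 1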
GPR7 antag = blocks human GPR7 receptor signaling; P48145; inhibition, % at 4.4 µM; 290,000 compounds, 1.1% hits; GPR7-expressing cells, fluorescence antagonist assay; in the data active = inhibition above about 16%, passing the limit was not always enough;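 note: cells stimulated with the agonist NPW; 0% = agonist with vehicle and 100% = vehicle without agonist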
Target sequence (P48145 whole entry, looked up): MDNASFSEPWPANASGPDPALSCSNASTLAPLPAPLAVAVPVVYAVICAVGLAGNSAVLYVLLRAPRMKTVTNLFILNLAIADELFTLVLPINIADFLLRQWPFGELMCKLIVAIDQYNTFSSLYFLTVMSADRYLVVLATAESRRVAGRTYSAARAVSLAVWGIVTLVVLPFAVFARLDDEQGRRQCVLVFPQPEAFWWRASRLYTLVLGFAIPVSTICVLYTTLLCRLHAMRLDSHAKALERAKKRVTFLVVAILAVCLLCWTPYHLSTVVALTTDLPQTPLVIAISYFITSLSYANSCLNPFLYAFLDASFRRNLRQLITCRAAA
CHO parental Ca = counter-screen for OX1R antagonists: effect in parental CHO cells. 330,000 compounds, 0.63% hits. AID 463079. inhibition, % at 5.6 µM. parental CHO-K1, ATP-induced calcium, Fluo-8 fluorescence;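 active = inhibition above that plate's mean sample inhibition plus 3 SD, cut at about 26% in these data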;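 note: 0% = ATP-challenged DMSO wells and 100% = DMSO wells without ATP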
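Material: Parental CHO cells | Reagent: ATP | Compound dosing: Single nominal dose of 5.6 µM per compound | Detection: Intracellular calcium via Fluo-8 no-wash fluorescent dye | Read-out: % inhibition of ATP-induced calcium mobilization | Benchmarks: Low control ATP plus DMSO, high control DMSO only | Replicates: Singlicate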
OX1R antag-1 = antagonists of human orexin 1 receptor (OX1R). OX1R-expressing cells, FRET antagonist read-out. inhibition, % at 6.6 µM. 330,000 compounds, 1.8% hits; in the data active = inhibition mostly above about 38%, no sharp cut-off; inactive = mostly below about 40%;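 note: 0% = agonist challenge alone and 100% = reference antagonist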
TAAR1 agonist = human TAAR1 agonism | Q96RJ0 | AID 624467 | 360,000 compounds, 0.99% hits | activation, % at 3 µM | CHO RD-HGA16 TAAR1, Fluo-8 calcium fluorescence; vehicle wells 0%, saturating PEA agonist 100%;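 active = activation above the mean activation of all test compounds in the run plus 3 SD, cut at about 38% in these data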
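System: CHO-derived RD-HGA16 cells with stable Gα16 and human TAAR1 / Times: 17-24 h plating, Fluo-8 75 min 37 °C, 30 min RT / Technique: calcium-sensitive Fluo-8 signal, excitation 470-495, emission 515-575 nm / Measure: % activation relative to PEA EC100 response / Benchmarks: DMSO and PEA EC100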
OX1R antag-2 = antagonists of human orexin 1 receptor. CHO/OX1R cells, Fluo-8 calcium fluorescence, orexin A. O43613. 330,000 compounds, 0.43% hits. inhibition, % at 5 µM;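 active = inhibition above its plate's threshold, mean inhibition of all tested compounds on the plate plus 3 SD, cut at about 37% in these data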;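 note: 0% = orexin A challenge wells and 100% = SB-334867-A antagonist wells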
TAAR1 ag confirm = human TAAR1 agonism, confirmed. shares compounds with TAAR1 agonist. CHO RD-HGA16 TAAR1, Fluo-8 calcium fluorescence; scaled: DMSO 0%, maximal phenethylamine 100%. activation, % at 3 µM. 2,400 compounds, 82% hits. AID 651783;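 active = activation above a cutoff set at the run's mean compound activation plus 3 SD, cut at about 39% in these data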
Ga16 ag counter = nonselective agonism, TAAR1 counter-screen | shares compounds with TAAR1 agonist | CHO-Ga16 parental, Fluo-8 calcium fluorescence; normalized to maximal ATP response, DMSO zero | activation, % at 3 µM | 2,400 compounds, 50% hits;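 active = activation above the run cutoff, the mean activation over all tested wells plus 3 SD, cut at about 12% in these data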;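 note: 0% = DMSO wells and 100% = maximal ATP response on the peak over basal ratio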
TAAR1 desensitize = human TAAR1 agonist that also desensitizes the receptor; AID 651951; inhibition, % at 3 µM; 2,400 compounds, 46% hits; CHO RD-HGA16 hTAAR1, Fluo-8 calcium, beta-PEA response inhibition; shares compounds with TAAR1 agonist;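 active = inhibition above the run cutoff, the mean inhibition of all test compounds plus 3 SD, cut at about 49% in these data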;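 note: beta-PEA stimulus applied at its EC80; loss of beta-PEA calcium signal after compound pretreatment read as receptor desensitization; 0% = DMSO with beta-PEA at EC80 and 100% = DMSO alone without agonist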
Ga16 antag count = counter-screen for TAAR1 agonists: nonselective Ga16 antagonists; shares compounds with TAAR1 agonist; CHO-Ga16 ATP-induced calcium, Fluo-8 fluorescence; inhibition, % at 3 µM; 2,400 compounds, 39% hits; AID 651952;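 active = inhibition above the plate's mean compound inhibition plus 3 SD, computed per plate, cut at about 22% in these data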;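 note: 0% = EC80 ATP with DMSO and 100% = DMSO wells without ATP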
The depositor's hits bear a star; . = no result given. Most compounds without a hit are left out; they make up all but 4.5% or so of the library.

SMILES | TAAR1 antagonist | GPR7 antag | CHO parental Ca | OX1R antag-1 | TAAR1 agonist | OX1R antag-2 | TAAR1 ag confirm | Ga16 ag counter | TAAR1 desensitize | Ga16 antag count
CC[C@H](C)[C@H]1CNC(=S)N1CC1CCN(CCC(C)C)CC1 | 5 | . | . | . | 0 | . | . | . | . | .
Cc1ccc(C(=O)NC(=S)NNC(=O)c2ccccc2O)cc1 | 32 | -14 | -11 | -2 | 114* | 4 | 127* | 97* | 77* | 45*
S=C(NCCc1ccccc1)Nc1c(Cl)cccc1Cl | 36 | -5 | -23 | 17 | 68* | -36 | 78* | 0 | 80* | 9
Cc1ccc(C(=O)NCC(c2ccco2)N2CCc3ccccc3C2)cc1C (stereo not drawn) | -28 | . | -25 | 17 | 12 | -36 | . | . | . | .
O=C(Nc1ccccc1)Nc1ccc2ncoc2c1 | 6 | 8 | 4 | 26 | 59* | 3 | 88* | 9 | 61* | 12
CCCC[C@@H]1CNCCN1CCc1cccc(F)c1 | 2 | . | -5 | 36 | 62* | -31 | 75* | 9 | 46 | 10
C[C@H]1[C@H](c2ccccc2)Oc2cccc(NCCc3ccccc3)c2S(=O)(=O)N1Cc1ccc(F)cc1 | 2 | . | . | . | 79* | . | 70* | 2 | 18 | 10
Cc1ccc(S(=O)(=O)Cc2ccc(C(=O)N3CCc4ccccc4C3)o2)cc1 | 64* | 5 | -8 | 9 | 69* | -26 | 48* | 5 | 11 | 16
Cc1cc(/C=N/Nc2ncnc(N)c2[N+](=O)[O-])c(C)n1-c1ccccc1 | 11 | -9 | -26 | 51* | 73* | -23 | 120* | 49* | 83* | 16
COc1ccc(CNC(=O)Nc2nc(C(N)CCc3ccccc3)cs2)cc1 (stereo not drawn) | 31 | . | . | . | 21 | . | . | . | . | .
O=C(CNC(=O)c1ccccc1)NCC(=O)OCC(=O)c1ccc(F)cc1 | 10 | 0 | -2 | 6 | 0 | 4 | . | . | . | .
COc1ccc(CC(N)c2csc(NC(=O)Nc3cccc(C(F)(F)F)c3)n2)cc1 (stereo not drawn) | 65* | . | . | . | 85* | . | 80* | 42* | 65* | 54*
Cc1onc(-c2ccccc2)c1C(=O)NNC(=S)NC(=O)c1ccc(Cl)cc1Cl | 108* | -10 | 3 | 3 | 132* | -8 | 149* | 121* | 107* | 92*
C=CC[C@]1(c2ccccc2)C(=O)N2C[C@H]3CON(C)[C@H]3C[C@H]2c2ccccc21 | -10 | . | . | . | 1 | . | . | . | . | .
O=C(NCCc1ccccc1)c1ccc2c(=O)[nH]c3c(C(=O)NCC4CCCO4)sc(=S)n3c2c1 (stereo not drawn) | 52* | 0 | -6 | 52* | 65* | -4 | 90* | 6 | 82* | 22*
Nc1sc2c(c1C(=O)NCCc1ccccc1)CCCC2 | 64* | . | . | . | 76* | . | 90* | 2 | 79* | 8
Cc1ccc(NS(=O)(=O)c2ccc(C(=O)N3CCCCCC3)cc2)cc1 | 29 | . | -1 | 2 | 86* | 20 | 80* | 52* | 43 | 39*
O=C(COC(=O)/C=C/c1ccc(Cl)cc1)Nc1ccccc1 | 44 | -6 | 8 | 9 | 62* | -6 | 15 | 2 | 6 | 6
Cc1cnc(C(=O)OCC(=O)N(Cc2ccccc2)C(C)(C)C)cn1 | -7 | . | -10 | 12 | 1 | -22 | . | . | . | .

Compound activity: PubChem, The Scripps Research Institute Molecular Screening Center
